Test results published in PubChem BioAssay AID540246 (Broad Institute, 2011).
Activity calls are given as the source filed them.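 The calls were made as follows: active = IC50 no more than ten times the top valid dose, with luminescence dropping as cells die; inconclusive = flat curve losing 30 to 70% of signal, or poor fit; inactive = the rest, including signal rises.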

Test: cell viability loss over short exposure – CellTiter-Glo, 3 h, dry powder, cytotoxicity control for SR-BI HDL uptake inhibitor project, dose response (AID 540246)
Settings: ldlA[mSR-BI] CHO cells viability, CellTiter-Glo ATP, 3 h; at 35 µM (top of the series)
Summary of the method: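 Test system: ldlA[mSR-BI] cells, viability (cytotoxicity counter-screen); buffer or medium: Ham's F12 plus 10% FCS; incubation: 3 h compound treatment, 37 °C; measured by: luminescence from Cell Titer Glo luciferase reagent sensing cellular ATP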

For Cc1cc(C)c2c(c1)NC(c1cc3c(cc1Br)OCO3)C1CC=CC21 (stereo not given), which activity change, negative = cytotoxicity is on record?
The activity change, negative = cytotoxicity was -1.84% (inactive).

Which activity change, negative = cytotoxicity does the source give for COc1ccc([C@H]2CC(=O)C=C(c3cccc4c3sc3ccccc34)C2)cc1OC here?
The activity change, negative = cytotoxicity was 3.09% (inactive).

With C[C@H]1CN([C@@H](C)CO)C(=O)c2cccc(NS(C)(=O)=O)c2O[C@@H]1CN(C)Cc1ccc(Cl)c(Cl)c1 as the compound, how does the activity change, negative = cytotoxicity read?
Its activity change, negative = cytotoxicity is 7.9% (inactive).

For O=C(Nc1ccccc1Cl)c1ccccc1NS(=O)(=O)c1ccccc1, which activity change, negative = cytotoxicity is on record?
The activity change, negative = cytotoxicity was 0.062% (inactive).

With CCOC(=O)N1CCC(NC(=O)c2ccc3c(c2)N(Cc2ccc(F)cc2)CCS3)CC1 as the compound, how does the activity change, negative = cytotoxicity read?
The activity change, negative = cytotoxicity was -2.37% (inactive).

For O=C(Nc1cc(Cl)ccc1Cl)c1cc(Br)ccc1NS(=O)(=O)c1ccc(Cl)c([N+](=O)[O-])c1, which activity change, negative = cytotoxicity is on record?
Its activity change, negative = cytotoxicity is -7.81% (inactive).

With CCn1c(COc2c(C)cccc2C)nnc1SCC(=O)N1CCN(c2ccccc2)CC1 as the compound, how does the activity change, negative = cytotoxicity read?
The activity change, negative = cytotoxicity was -2.44% (inactive).

With O=C(Nc1ccc(-c2nc3cc(NC(=O)c4ccccc4[N+](=O)[O-])ccc3o2)cc1)c1ccccc1[N+](=O)[O-] as the compound, how does the activity change, negative = cytotoxicity read?
Its activity change, negative = cytotoxicity is 9.71% (inactive).

Which activity change, negative = cytotoxicity does the source give for CCc1sc(N2C(=O)C3C4CCC(C4=C(C)C)C3C2=O)nc1-c1ccccc1 (stereo not given) here?
The activity change, negative = cytotoxicity was 3.35% (inactive).

Which activity change, negative = cytotoxicity does the source give for C[C@H]1CN([C@@H](C)CO)C(=O)c2cccc(NC(=O)Nc3ccccc3)c2O[C@@H]1CN(C)S(C)(=O)=O here?
The activity change, negative = cytotoxicity was -2.86% (inactive).

Which activity change, negative = cytotoxicity does the source give for CNC[C@@H]1Oc2ccc(NC(=O)Cc3cn(C)c4ccccc34)cc2C(=O)N([C@H](C)CO)C[C@H]1C here?
Its activity change, negative = cytotoxicity is -2.77% (inactive).

For C[C@H](CO)N1C[C@H](C)[C@H](CN(C)S(=O)(=O)c2ccc(F)cc2)Oc2ccc(NS(C)(=O)=O)cc2C1=O, which activity change, negative = cytotoxicity is on record?
The activity change, negative = cytotoxicity was -0.83% (inactive).

Which activity change, negative = cytotoxicity does the source give for Cc1cc(C)n(CC(=O)NC2CCCc3c2cnn3-c2ccc(C)c(C)c2)n1 (stereo not given) here?
The activity change, negative = cytotoxicity was 0.308% (inactive).

With C[C@H]1CN([C@@H](C)CO)C(=O)c2cccc(N(C)C)c2O[C@@H]1CN(C)Cc1ccc(Cl)c(Cl)c1 as the compound, how does the activity change, negative = cytotoxicity read?
The activity change, negative = cytotoxicity was -9.85% (inactive).

With COc1ccc(OC)c(CCNC(=O)c2ccc3c(c2)N(Cc2ccc(F)cc2)CCS3)c1 as the compound, how does the activity change, negative = cytotoxicity read?
Its activity change, negative = cytotoxicity is -8.19% (inactive).

Which activity change, negative = cytotoxicity does the source give for CC(C)(C)NC(=O)N1CCN(c2ncccc2C(F)(F)F)CC1 here?
The activity change, negative = cytotoxicity was 5.12% (inactive).

For Nc1ccc(C(=O)Nc2ccc(-c3nc4ccc(NC(=O)c5ccc(N)cc5)cc4[nH]3)cc2)cc1, which activity change, negative = cytotoxicity is on record?
Its activity change, negative = cytotoxicity is 11.1% (inactive).

For C[C@H](CO)N1C[C@H](C)[C@H](CN(C)S(=O)(=O)c2ccc(F)cc2)Oc2ccc(NC(=O)CCC(F)(F)F)cc2C1=O, which activity change, negative = cytotoxicity is on record?
Its activity change, negative = cytotoxicity is 0.245% (inactive).

With CC(OC(=O)c1cccc(NS(C)(=O)=O)c1)C(=O)Nc1ccc(N2CCOCC2)cc1 (stereo not given) as the compound, how does the activity change, negative = cytotoxicity read?
Its activity change, negative = cytotoxicity is -2.45% (inactive).

With C[C@@H]1CN([C@H](C)CO)C(=O)Cc2cc(NC(=O)Cc3cn(C)c4ccccc34)ccc2O[C@H]1CN(C)S(=O)(=O)c1ccc(F)cc1 as the compound, how does the activity change, negative = cytotoxicity read?
The activity change, negative = cytotoxicity was -1% (inactive).

For C[C@H]1CN([C@@H](C)CO)C(=O)c2cc(NC(=O)Cc3cn(C)c4ccccc34)ccc2O[C@@H]1CN(C)S(=O)(=O)c1ccc(F)cc1, which activity change, negative = cytotoxicity is on record?
The activity change, negative = cytotoxicity was 6.2% (inactive).

For CCC(=O)N1CCc2cc(-c3csc(NC(=O)c4ccco4)n3)ccc21, which activity change, negative = cytotoxicity is on record?
Its activity change, negative = cytotoxicity is -3.84% (inactive).

Which activity change, negative = cytotoxicity does the source give for COc1cccc(-c2csc(N3CCN(C(=S)Nc4cccc(Cl)c4)CC3)n2)c1 here?
Its activity change, negative = cytotoxicity is -1.79% (inactive).

Which activity change, negative = cytotoxicity does the source give for O=C(Nc1ccc(-c2nc3cc(NC(=O)c4ccccc4Cl)ccc3o2)cc1)c1ccccc1Cl here?
Its activity change, negative = cytotoxicity is 15.2% (inactive).

Which activity change, negative = cytotoxicity does the source give for CC(C)OCCCNC(=O)c1ccc(C2SCC(=O)N2Cc2ccco2)cc1 (stereo not given) here?
Its activity change, negative = cytotoxicity is 0.099% (inactive).

Which activity change, negative = cytotoxicity does the source give for C[C@H]1CN([C@@H](C)CO)C(=O)c2cc(NC(=O)Nc3ccccc3)ccc2O[C@@H]1CN(C)Cc1ccc(Cl)c(Cl)c1 here?
The activity change, negative = cytotoxicity was -3.65% (inactive).

With C[C@@H]1CN([C@@H](C)CO)C(=O)c2cc(NC(=O)Cc3cn(C)c4ccccc34)ccc2O[C@H]1CN(C)S(=O)(=O)c1ccc(F)cc1 as the compound, how does the activity change, negative = cytotoxicity read?
Its activity change, negative = cytotoxicity is -10.2% (inactive).

Which activity change, negative = cytotoxicity does the source give for C[C@@H]1CN([C@@H](C)CO)C(=O)c2cc(NC(=O)Cc3cn(C)c4ccccc34)ccc2O[C@@H]1CN(C)S(=O)(=O)c1ccc(F)cc1 here?
The activity change, negative = cytotoxicity was 6.07% (inactive).

With C[C@H](CO)N1C[C@H](C)[C@H](CN(C)S(=O)(=O)c2ccc(F)cc2)Oc2ccc(NC(=O)Cc3ccccc3)cc2C1=O as the compound, how does the activity change, negative = cytotoxicity read?
Its activity change, negative = cytotoxicity is 2.52% (inactive).

Which activity change, negative = cytotoxicity does the source give for C[C@@H]1CN([C@H](C)CO)C(=O)c2cc(NC(=O)Cc3cn(C)c4ccccc34)ccc2O[C@H]1CN(C)S(=O)(=O)c1ccccc1 here?
The activity change, negative = cytotoxicity was 1.67% (inactive).
